Consider 22 molecules from ChEMBL document CHEMBL1764953, “Discovery of orally active carboxylic acid derivatives of 2-phenyl-5-trifluoromethyloxazole-4-carboxamide as potent diacylglycerol acyltransferase-1 inhibitors for the potential treatment of obesity and diabetes” (J Med Chem, 2011).

The target in series [1] is T1, hERG (Homo sapiens, UniProt Q12809). Briefly: Inhibition of human ERG-mediated current expressed in CHO cells by patch clamp method. It counts as cell-based. As to conditions: CHO cells expressing human ERG. The method, boiled down:
(§1)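 hERG-transfected CHO cells on automated whole-cell patch clamp at a holding potential of −80 mV; 1 s depolarizing pulse at 0.1 Hz; tail current measured at −40 mV. Sequence: 0.3% DMSO vehicle, three ascending log-interval concentrations up to 30 μM or the solubility limit, then 1 μM E-4031. At least 3 cells per compound; data normalized to vehicle and fitted with the Hill equation.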

A short description of series [2]: Solubility of the compound at mp 217 degC. It counts as physicochemical.
Series [3] concerns the target T2, Diacylglycerol O-acyltransferase 1 (Homo sapiens, UniProt O75907).
T2 sequence (O75907 whole entry): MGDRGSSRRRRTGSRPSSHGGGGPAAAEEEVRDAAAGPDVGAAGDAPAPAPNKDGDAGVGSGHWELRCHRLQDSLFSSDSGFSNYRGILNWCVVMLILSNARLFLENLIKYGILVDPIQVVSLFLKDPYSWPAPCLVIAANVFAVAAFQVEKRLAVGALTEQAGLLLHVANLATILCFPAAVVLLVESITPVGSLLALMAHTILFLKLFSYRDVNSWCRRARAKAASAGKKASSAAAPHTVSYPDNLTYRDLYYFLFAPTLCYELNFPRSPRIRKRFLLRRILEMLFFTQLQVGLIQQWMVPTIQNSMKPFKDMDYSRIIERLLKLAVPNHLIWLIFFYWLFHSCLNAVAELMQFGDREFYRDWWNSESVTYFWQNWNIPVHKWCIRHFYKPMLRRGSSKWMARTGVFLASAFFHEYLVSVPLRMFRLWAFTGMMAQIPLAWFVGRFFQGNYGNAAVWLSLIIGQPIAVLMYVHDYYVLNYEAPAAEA
Briefly: Inhibition of human DGAT1 expressed in CHO-K1 cells after 1 hr using 14C palmitic acid.

Series [4] deals with T1, hERG. Briefly: Inhibition of human ERG-mediated current expressed in CHO cells at 1 uM by patch clamp method. It is filed as cell-based. As to conditions: CHO cells expressing human ERG. An outline of the steps: as §1
Series [5] has as its target T2, Diacylglycerol O-acyltransferase 1. Briefly: Inhibition of human DGAT1 expressed in baculovirus infected insect cells after 1 hr using palmitoyl-1-14C-coenzyme A by phospholipid flashplate assay.
Series [6] has as its target T1, hERG. Briefly: Inhibition of human ERG-mediated current expressed in CHO cells at 3 uM by patch clamp method. It counts as cell-based. Conditions: CHO cells expressing human ERG. An outline of the steps: as §1
Series [7] is described as follows: Tmax in diet-induced obese mouse at 25 mg/kg administered as suspension. It is filed as ADME, organism-based. Also on record: dose 25 mg/kg. Conditions: in vivo.
The nature of series [8]: Cmax in diet-induced obese mouse plasma at 25 mg/kg administered as suspension. It is filed as ADME, organism-based. Set-up: dose 25 mg/kg.
Series [9] concerns the target T1, hERG. Briefly: Inhibition of human ERG-mediated current expressed in CHO cells at 30 uM by patch clamp method. It counts as cell-based. Conditions: CHO cells expressing human ERG. The method, boiled down:
as §1

The test system of another series is Rattus norvegicus. Briefly: Antiobesity activity in diet-induced obese rat assessed as reduction in body weight gain at 25 mg/kg, po qd. It counts as functional. Also on record: scale not given: the % may be the effect or the level left.
Series [10] in a line: Oral bioavailability in rat at 5 mg/kg. As to conditions: in vivo. It is filed as ADME, organism-based.
A short description of series [11]: Clearance in rat at 5 mg/kg, iv. It counts as ADME, organism-based. Set-up: dose 5 mg/kg, route intravenous. As to conditions: in vivo.
The target of series [12] is T1, hERG. Briefly: Inhibition of human ERG.
The species named for another series is Cavia porcellus. Briefly: Cardiotoxicity in guinea pig Langendorff heart model assessed as QT QT prolongation. It is filed as toxicity.

T1 sequence (Q12809 whole entry): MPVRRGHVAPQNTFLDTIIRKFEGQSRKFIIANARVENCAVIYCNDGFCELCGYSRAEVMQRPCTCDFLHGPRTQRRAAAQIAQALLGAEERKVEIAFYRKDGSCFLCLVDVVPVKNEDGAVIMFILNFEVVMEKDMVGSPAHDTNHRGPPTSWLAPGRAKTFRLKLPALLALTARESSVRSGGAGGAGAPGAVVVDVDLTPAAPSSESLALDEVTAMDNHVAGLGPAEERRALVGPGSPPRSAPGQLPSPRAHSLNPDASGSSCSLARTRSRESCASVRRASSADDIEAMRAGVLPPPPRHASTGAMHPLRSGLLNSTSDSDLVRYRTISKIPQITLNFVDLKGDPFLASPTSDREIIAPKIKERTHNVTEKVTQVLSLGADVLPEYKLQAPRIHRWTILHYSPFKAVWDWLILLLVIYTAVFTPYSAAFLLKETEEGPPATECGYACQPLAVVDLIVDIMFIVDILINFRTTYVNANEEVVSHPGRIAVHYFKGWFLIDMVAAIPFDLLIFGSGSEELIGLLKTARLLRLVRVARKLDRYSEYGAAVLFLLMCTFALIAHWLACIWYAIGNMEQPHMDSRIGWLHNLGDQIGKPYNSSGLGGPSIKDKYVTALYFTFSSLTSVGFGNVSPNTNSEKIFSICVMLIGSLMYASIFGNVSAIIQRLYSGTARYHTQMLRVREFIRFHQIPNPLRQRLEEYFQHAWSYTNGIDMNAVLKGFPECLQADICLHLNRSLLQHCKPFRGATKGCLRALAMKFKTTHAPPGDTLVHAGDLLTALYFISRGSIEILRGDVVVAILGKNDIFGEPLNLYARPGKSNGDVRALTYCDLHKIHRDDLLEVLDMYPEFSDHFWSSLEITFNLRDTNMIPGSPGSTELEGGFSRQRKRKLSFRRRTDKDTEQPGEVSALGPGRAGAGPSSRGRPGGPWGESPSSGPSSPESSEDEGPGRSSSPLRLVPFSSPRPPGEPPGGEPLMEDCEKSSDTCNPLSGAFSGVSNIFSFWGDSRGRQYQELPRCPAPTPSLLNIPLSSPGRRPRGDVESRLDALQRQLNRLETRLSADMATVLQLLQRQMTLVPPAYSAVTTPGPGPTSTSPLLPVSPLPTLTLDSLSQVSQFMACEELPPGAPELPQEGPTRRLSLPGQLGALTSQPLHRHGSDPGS

Molecule `CCOC1CN(c2ccc(NC(=O)c3nc(-c4ccccc4)oc3C(F)(F)F)cn2)C1` gave an IC20 on hERG [1] of 370 nM.

`O=C(Nc1ccc(N2CC(F)(F)C2)nc1)c1nc(-c2ccccc2)oc1C(F)(F)F` returned a solubility in [2] below 1 µg/mL. This molecule also showed a 50% effective concentration (EC50) in [3] of 25000 nM. This molecule registered an inhibition at 1 µM against hERG [4] of 17%. This molecule also registered an IC50 in series [5] of 16 nM. On hERG [6], `O=C(Nc1ccc(C2CCN(C(=O)[C@H]3CC[C@@H](C(=O)O)CC3)CC2)cc1)c1nc(-c2ccccc2)oc1C(F)(F)F` yielded an inhibition at 3 µM of 21%. In addition, in series [3], the midpoint of the response, the EC50, lay at 220 nM. Besides, the IC50 in [5] was found to be 82 nM. `O=C(Nc1ccc(C2CCN(C(=O)C3CC3)CC2)cc1)c1nc(-c2ccccc2)oc1C(F)(F)F` showed an inhibition at 3 µM on hERG [6] of 13%. Further, the time of peak concentration (Tmax) in [7] is 1 h. In addition, the highest concentration (Cmax) in series [8] turned out to be 76 ng/mL. Regarding `O=C(O)COC1CN(c2ccc(NC(=O)c3nc(-c4ccccc4)oc3C(F)(F)F)cn2)C1`, the inhibition at 30 µM against hERG [9] stood at 12%. Molecule `COCCN(C)c1ncc(NC(=O)c2nc(-c3ccccc3)oc2C(F)(F)F)cn1` had an IC20 against hERG [1] of 1500 nM. Molecule `COCCN(C)c1ccc(N(C)C(=O)c2nc(-c3ccccc3)oc2C(F)(F)F)cn1` registered an inhibition at 30 µM against hERG [9] of 34%. Consider `COC(=O)N1CCC(c2ccc(NC(=O)c3nc(-c4ccccc4)oc3C(F)(F)F)cn2)CC1`, for which, on hERG [4], the inhibition at 1 µM was 16%.

`O=C(Nc1ccc(N2CCN(C(=O)[C@H]3CC[C@H](C(=O)O)CC3)CC2)cc1)c1nc(-c2ccccc2)oc1C(F)(F)F`: the inhibition at 1 µM against hERG [4] came out at 5%.

As to `O=C(Nc1cnc(N2CC[C@H](O)C2)nc1)c1nc(-c2ccccc2)oc1C(F)(F)F`, it took 10000 nM to reach the 20% level on hERG [1] (IC20). Take `COCCN(C)c1ccc(NC(=O)c2nc(C)oc2C(F)(F)F)cn1`: 30 µM produced 37% inhibition against hERG [9]. Take `CCOC(=O)N1CCN(c2ccc(NC(=O)c3nc(-c4ccccc4)oc3C(F)(F)F)cn2)CC1`: it took 800 nM to reach the 20% level against hERG [1] (IC20). `COC(=O)N1CCC(c2ccc(NC(=O)c3nc(-c4ccccc4)oc3C(F)(F)F)cc2)CC1`: the Cmax in [8] was below 10 ng/mL. The molecule `O=C(Nc1ccc(N2CCN(C(=O)[C@H]3CC[C@@H](C(=O)O)CC3)CC2)cc1)c1nc(-c2ccccc2)oc1C(F)(F)F` gave a concentration for an effect of 20% (IC20) against hERG [1] above 10000 nM. As for `COC(=O)N1CCN(c2ccc(NC(=O)c3nc(-c4ccccc4)oc3C(F)(F)F)cc2)CC1`, the inhibition at 3 µM against hERG [6] was 16%. In the case of `O=C(Nc1ccc(N2CCN(C(=O)C3CC3)CC2)cc1)c1nc(-c2ccccc2)oc1C(F)(F)F`, at hERG [6], the inhibition at 3 µM was determined as 35%. `O=C(Nc1ccc(N2CCN(C(=O)C3CC3)CC2)nc1)c1nc(-c2ccccc2)oc1C(F)(F)F` gave an IC20 against hERG [1] of 180 nM. `COCCN(C)c1ccc(NC(=O)c2nc(-c3ccccc3)oc2C(F)(F)F)cc1` came in with an inhibition at 1 µM against hERG [4] of 18%. On to `O=C(Nc1ccc(C2CCN(C(=O)C3CC3)CC2)nc1)c1nc(-c2ccccc2)oc1C(F)(F)F`, for which the IC20 at hERG [1] turned out to be 1730 nM. As for `COC(=O)N1CCN(c2ncc(NC(=O)c3nc(-c4ccccc4)oc3C(F)(F)F)cn2)CC1`, the inhibition at 1 µM against hERG [4] was 28%.

`COC(=O)N1CCN(c2ccc(NC(=O)c3nc(-c4ccccc4)oc3C(F)(F)F)cn2)CC1` returned an IC20 against hERG [1] of 1940 nM. As to `COCCN(C)c1ccc(NC(=O)c2nc(-c3ccccc3)oc2C(F)(F)F)cn1`, the IC20 on hERG [1] and against hERG [12] was 200 nM in each case. For the same molecule, the Activity in the series with Rattus norvegicus was 4.3%; in the series filed under Cavia porcellus, “Toxic”. Moreover, in [10], the bioavailability was 77%. In series [11], this molecule registered a clearance of 13.5 mL/min/kg.
